Series [1] is described as follows: folding enthalpy; higher = less favourable; fluorescence melt of hairpins on a sequencing array, two-state fit. The conditions noted are these: sodium 0.088 M. The method in brief: (§1)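 Library hairpins on a sequenced MiSeq flow cell carried annealed Cy3 and quencher oligos, and their Cy3 fluorescence was imaged in 50 mM Na-HEPES pH 8.0 with 25 mM NaCl, in 2.5 °C steps up to 60 °C. Signals were normalised to Cy3 before quenching and to control constructs. Melting temperature and folding enthalpy were obtained from bootstrapped two-state fits, combined by inverse-variance weighting across four replicates, and the fitted temperatures were then raised by 9.35 °C to match UV melts.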

Series [2] is described as follows: melting temperature; fluorescence melt of hairpins on a sequencing array, two-state fit, raised by 9.35 °C to match UV melts. The conditions noted are these: sodium 0.088 M. An outline of the steps:
as §1

GCATTGGGAAACTAATGC (((((.(....).))))): in series [1], the folding enthalpy is -32.6 kcal/mol. The Tm in series [2] worked out at 46.7 °C.

As for GCATTTGGAAACAAATGC (((((((....))))))), the folding enthalpy in series [1] is -46.7 kcal/mol. In series [2], the Tm is 60 °C.

As for GCATTTGGAAACAGATGC ((((.((....)).)))), in series [1], the folding enthalpy is -33.4 kcal/mol. In addition, in series [2], the Tm is 44 °C.

GCCAAACGAAAGTTAGGC (((.(((....))).))): in series [1], the folding enthalpy was -29.5 kcal/mol. For the same sequence, in series [2], the Tm is 54.9 °C.

Turning to GCCAAATCGAAAGATGGC (((..(((....)))))), the folding enthalpy in series [1] was -27.2 kcal/mol. For the same sequence, in series [2], the Tm stood at 47.4 °C.

On to GCCAACCGAAAGGTCGGC (((.(((....))).))), for which, in series [1], the folding enthalpy is -40.2 kcal/mol. Besides, in series [2], the Tm came out at 59.4 °C.

Regarding GCCAACCGAAAGGTGGC (((.(((....)))))), the folding enthalpy in series [1] is -22.9 kcal/mol. The Tm in series [2] was 67.4 °C.

With GCCAACGAAAGTTCCGGC ((((((....)))..))), the folding enthalpy in series [1] was -20.6 kcal/mol. In series [2], the Tm turned out to be 36.3 °C.

As for GCCAACGAAAGTTCGGGC ((((((....)))..))), the folding enthalpy in series [1] is -30 kcal/mol. For the same sequence, the Tm in series [2] was 43.8 °C.

Regarding GCCAACGAAAGTTGGGGC ((((((....)))..))), the folding enthalpy in series [1] is -15.3 kcal/mol. Further, the Tm in series [2] was 65.4 °C.

GCCAACGAAAGTTTCGGC ((((((....)))..))): the folding enthalpy in series [1] is -18.4 kcal/mol. The Tm in series [2] came to 39 °C.

Take GCCAACGAAAGTTTGGC ((((((....))).))): the folding enthalpy in series [1] was -34.1 kcal/mol. The Tm in series [2] was determined as 54.6 °C.

Consider GCCAACGCGAAAGCGGGC (((..(((....)))))), for which the folding enthalpy in series [1] is -16.4 kcal/mol. Also, the Tm in series [2] was 63.4 °C.

As to GCCAACGGAAACGTTAGC ((.((((....)))).)), the folding enthalpy in series [1] was -23.6 kcal/mol. For the same sequence, the Tm in series [2] is 40 °C.

Take GCCAAGCGAAAGCACGGC (((..((....))..))): in series [1], the folding enthalpy is -30.4 kcal/mol. Further, in series [2], the Tm stood at 57.4 °C.

Consider GCCAAGCGAAAGCATAGC ((.(.((....)).).)), for which the folding enthalpy in series [1] was -12.9 kcal/mol. In addition, the Tm in series [2] came out at 30.7 °C.

On to GCCAAGCGAAAGCATCGC ((.(.((....)).).)), for which the folding enthalpy in series [1] is -6.8 kcal/mol. The Tm in series [2] was determined as 31.2 °C.

Regarding GCCAAGCGAAAGCCTTGC ((.(.((....)).).)), the folding enthalpy in series [1] is -13.6 kcal/mol. In addition, in series [2], the Tm is 33.9 °C.

For the sequence GCCAAGCGAAAGCGTAGC ((.(.((....)).).)), in series [1], the folding enthalpy is -13.3 kcal/mol. In addition, in series [2], the Tm was found to be 47.5 °C.

With GCCAAGCGAAAGCGTCGC ((.(.((....)).).)), the folding enthalpy in series [1] is -12.9 kcal/mol. In addition, the Tm in series [2] came to 45.5 °C.

As for GCCAAGCGAAAGCTAAGC ((..(((....)))..)), the folding enthalpy in series [1] is -14.4 kcal/mol. The Tm in series [2] stood at 37.6 °C.

As to GCCAAGCGAAAGCTACGC ((..(((....)))..)), in series [1], the folding enthalpy was -11 kcal/mol. The Tm in series [2] is 34.7 °C.

In the case of GCCAAGCGAAAGCTGCGC ((..(((....)))..)), the folding enthalpy in series [1] was -20.8 kcal/mol. The Tm in series [2] was determined as 51.6 °C.

As for GCCAAGCGAAAGCTGTGC ((..(((....)))..)), the folding enthalpy in series [1] was -17.4 kcal/mol. Also, the Tm in series [2] stood at 46.4 °C.

On to GCCAAGGGAAACCTCGGC (((.(((....))).))), for which the folding enthalpy in series [1] was -29.2 kcal/mol. Moreover, in series [2], the Tm was 46 °C.

Regarding GCCAAGGGAAACCTTGAC (.(((((....))))).), the folding enthalpy in series [1] was -20.6 kcal/mol. The Tm in series [2] worked out at 39.6 °C.

As for GCCAAGTCGAAAGACGGC (((..(((....)))))), the folding enthalpy in series [1] is -25.6 kcal/mol. In series [2], the Tm is 52.7 °C.

With GCCAATCGAAAGATGGC (((.(((....)))))), the folding enthalpy in series [1] is -35.5 kcal/mol. For the same sequence, in series [2], the Tm stood at 55.4 °C.

As for GCCACACGAAAGTGAGGC (((.(((....))).))), the folding enthalpy in series [1] is -35.8 kcal/mol. Moreover, in series [2], the Tm turned out to be 66.2 °C.

Regarding GCCACAGCGAAAGCTGGC (((..(((....)))))), the folding enthalpy in series [1] is -12.5 kcal/mol. Also, the Tm in series [2] was determined as 51.9 °C.

For GCCACAGGAAACCATGGC ((((..(....)..)))), the folding enthalpy in series [1] was -22.8 kcal/mol. In series [2], the Tm is 33.3 °C.

Turning to GCCACAGGAAACTGTAGC ((.((((....)))).)), the folding enthalpy in series [1] is -24.3 kcal/mol. For the same sequence, in series [2], the Tm came out at 39.4 °C.

In the case of GCCACAGGAAACTGTGAC (.(((((....))))).), the folding enthalpy in series [1] was -15.9 kcal/mol. The Tm in series [2] worked out at 46 °C.

On to GCCACCGAAAGGTAGGC ((((((....))).))), for which the folding enthalpy in series [1] was -32.2 kcal/mol. In series [2], the Tm was found to be 62.7 °C.

For GCCACCGAAAGGTCCGGC ((((((....)))..))), the folding enthalpy in series [1] was -17 kcal/mol. Besides, the Tm in series [2] is 46.8 °C.

GCCACCGGAAACAGCGGC (((.(.(....).).))): the folding enthalpy in series [1] was -16.9 kcal/mol. The Tm in series [2] was found to be 32.5 °C.

These data come from the array DNA melting data of Ke et al. (doi:10.1101/2024.01.08.574731).
